This note sets out measurements from PubChem BioAssay.

Experiment [1] is described as follows: Her2 expression decrease, cell viability multiplex – SKBR3 breast tumor cells, AlphaScreen, ATP viability, primary screen (AID 461;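 active = Her2 level under about 52% in both replicate screens, with viability over 70% of control, limit read from the data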;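 for Her2 level: lower value means less Her2 protein in the cells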;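 for viability: percent of carrier control wells set as 100% viability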). The note with it: SKBR3 Her2 protein level, 18-24 h, measured here: SKBR3 viability, ATP luminescence, at 10 µM. Background: Bead proximity is the source of the signal in Alpha formats.
The target in experiment [2] is Receptor tyrosine-protein kinase erbB-2 (Homo sapiens) (UniProt P04626). Described as above. The conditions noted are these: 18-24 h, at 10 µM, stronger effect = lower value.
Chain of Receptor tyrosine-protein kinase erbB-2 (Homo sapiens) (P04626 whole entry, looked up): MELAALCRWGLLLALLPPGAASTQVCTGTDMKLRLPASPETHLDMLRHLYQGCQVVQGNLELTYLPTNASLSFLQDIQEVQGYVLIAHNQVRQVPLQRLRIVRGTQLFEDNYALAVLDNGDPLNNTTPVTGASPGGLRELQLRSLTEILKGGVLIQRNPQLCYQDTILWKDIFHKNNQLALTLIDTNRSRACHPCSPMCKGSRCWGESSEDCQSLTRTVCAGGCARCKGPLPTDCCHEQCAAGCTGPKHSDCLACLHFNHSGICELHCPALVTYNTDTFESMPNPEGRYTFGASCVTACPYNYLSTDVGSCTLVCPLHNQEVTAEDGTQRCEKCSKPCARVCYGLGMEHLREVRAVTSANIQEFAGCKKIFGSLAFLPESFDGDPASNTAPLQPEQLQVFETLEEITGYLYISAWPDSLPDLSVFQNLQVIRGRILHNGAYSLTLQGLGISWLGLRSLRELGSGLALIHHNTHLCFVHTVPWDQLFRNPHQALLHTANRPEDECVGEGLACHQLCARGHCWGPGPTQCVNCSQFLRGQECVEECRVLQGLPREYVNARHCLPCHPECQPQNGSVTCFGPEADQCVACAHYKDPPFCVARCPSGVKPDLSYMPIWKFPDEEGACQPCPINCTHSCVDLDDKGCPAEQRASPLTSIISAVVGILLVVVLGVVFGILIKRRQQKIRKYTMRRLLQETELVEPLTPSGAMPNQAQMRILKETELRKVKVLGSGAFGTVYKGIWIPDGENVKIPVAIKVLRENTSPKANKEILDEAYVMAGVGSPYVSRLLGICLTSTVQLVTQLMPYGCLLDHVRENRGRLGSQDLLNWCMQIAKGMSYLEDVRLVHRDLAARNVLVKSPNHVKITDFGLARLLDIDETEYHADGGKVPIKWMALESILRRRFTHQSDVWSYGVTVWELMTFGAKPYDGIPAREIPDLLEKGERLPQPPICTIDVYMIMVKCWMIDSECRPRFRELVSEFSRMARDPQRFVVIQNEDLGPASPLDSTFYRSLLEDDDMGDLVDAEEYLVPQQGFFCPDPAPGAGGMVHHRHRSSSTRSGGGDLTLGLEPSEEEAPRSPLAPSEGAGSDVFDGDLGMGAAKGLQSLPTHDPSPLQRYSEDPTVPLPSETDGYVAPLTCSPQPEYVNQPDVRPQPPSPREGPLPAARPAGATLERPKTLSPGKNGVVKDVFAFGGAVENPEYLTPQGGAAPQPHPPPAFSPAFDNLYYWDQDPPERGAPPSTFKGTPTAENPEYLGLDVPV
The nature of experiment [3]: reduced viability of SK-BR-3 breast cancer cells – cell-based, 24 h, human, pilot screen (AID 572;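 active = viability at or below 10% of carrier control in both of two separate runs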;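 note: compound exposure lasted between 18 and 24 h rather than exactly 24 h; 100% = carrier-treated control wells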). The note with it: SK-BR-3 viability, CellTiter-Glo luminescence, at 10 µM, stronger effect = lower value. Background: In ATP-based viability assays light output follows the ATP content of the culture.
Experiment [4] can be described thus: HUVEC growth inhibition – cell-based, human, primary screen (AID 575).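 Note: 100% = median of untreated cell wells with 0.1% DMSO on each plate.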 The note with it: HUVEC proliferation, CellTiter-Glo luminescence, 72 h; at 10 µM; stronger effect = lower value. In a few lines:
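Test system: HUVEC primary cells. Quantity: 1250 endothelial cells in each well. Dosing: single-point 10 µM, DMSO 0.1% final. Incubation: 72 h treatment at 37 °C. Measured by: CTG luminescence. Control set: DMSO cell controls and MePR drug controls. Plate: collagen-coated 384-well format.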

The nature of experiment [5]: H69AR cell proliferation blockers – human, duplicate replicates, primary screen (AID 580;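 active = viability at or under a set limit in both replicates, limit being median viability minus 3 SD, cut at about 48% in these data, passing the limit was not always enough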;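 note: 100% = mean luminescence of untreated wells and 0% = no signal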). The note with it: H69AR lung tumor cells viability, ATP luminescence, 72 h; at 10 µM; stronger effect = lower value.
Experiment [6] is described as follows: MRP1 drug-resistance reversers in H69AR cells – cell-based, doxorubicin co-treatment, pilot screen (AID 601;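 active = viability loss from added drug above about 55%, and viability with drug at most 40%, in both replicates, limit read from the data, passing the limit was not always enough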). The conditions noted are these: CellTiter-Glo, 72 h, at 10 µM; for differential viability (reversal): stronger effect = higher value.
Experiment [7] can be described thus: yeast transport mutant growth inhibition pilot in 384-well plates, post-Golgi transport modulator project (AID 636; in the data active = inhibition above about 31%). The note with it: absorbance 615 nm, about 18 h, stronger effect = higher value.
Experiment [8] is described as follows: growth suppression of yeast trafficking mutant, preliminary HTS, modulators of trafficking downstream of Golgi apparatus project, 1536-format plate, OD 615 nm (AID 637; in the data active = inhibition above about 30%). The note with it: yeast transport mutant growth, absorbance 615 nm, 18 h; stronger effect = higher value.
Setting [9] is: H69AR cells + 2 uM doxorubicin, measured here: viability with 2 uM doxorubicin, stronger effect = lower value.
Where [10] appears, read: H69AR cells, compound alone cytotoxicity.

Calls of active or inactive are those of the source.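 Rule for the calls, unless noted: active = viability at or below 30% in both replicate assays; inconclusive = viability at or below 30% in just one of the two assays; inactive = the rest.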

`CSCSC1=C(C#N)C(c2ccc(Cl)cc2)C(C(C)=O)=C(C)N1` (stereo not given): the viability (in general, a read-out of living cells in per cent, often relative to untreated cells) in experiment [1] is 106%; in experiment [3] it was 106% (inactive); in experiment [4], 64.3% (inactive); in experiment [5] it was 75.2% (inactive); in experiment [6] (setting [9]), 80.6%; in experiment [6] (setting [10]), 75.2%. Also, in experiment [2], the Her2 level is 94.5% (inactive). Moreover, in experiment [6] (H69AR cells + 2 uM doxorubicin), the differential viability (reversal) is -5.35% (inactive). Besides, the inhibition (commonly the change of the read-out against control, counted positive when it falls) in experiment [7] was -5.32% (inactive); in experiment [8] it was 1.31% (inactive).

For `Cc1nn(S(=O)(=O)N2CCCCC2)c(C)c1Br`, the viability in experiment [1] was 95%; in experiment [3] it was 95% (inactive); in experiment [4], 96.2% (inactive); in experiment [5] it was 102% (inactive); in experiment [6] (setting [9]), 97.1%; in experiment [6] (setting [10]), 102%. For the same compound, the Her2 level in experiment [2] was 130% (inactive). For the same compound, the differential viability (reversal) in experiment [6] (H69AR cells + 2 uM doxorubicin) was 5.13% (inactive). Moreover, the inhibition was -1.41% (inactive) in experiment [7] and -6.17% (inactive) in experiment [8].

On to `O=C(CSc1nnc(CNC(=O)c2cccs2)o1)NC1CCCC1`, for which the viability in experiment [1] is 102%; in experiment [3], 102% (inactive); in experiment [4] it was 102% (inactive); in experiment [5], 82.4% (inactive); in experiment [6] (setting [9]), 83.2%; in experiment [6] (setting [10]), 82.4%. Further, the Her2 level in experiment [2] is 100% (inactive). In experiment [6] (H69AR cells + 2 uM doxorubicin), the differential viability (reversal) was -0.76% (inactive). For the same compound, the results for the inhibition in experiment [7] and in experiment [8] were -0.26% (inactive) and -1.17% (inactive), respectively.

Turning to `CC1CCN(C(=O)C2CCN(S(=O)(=O)c3cnc[nH]3)CC2)CC1`, the viability is 98% in experiment [1]; 98% (inactive) in experiment [3]; 96.5% (inactive) in experiment [4]; 103% (inactive) in experiment [5]; 95.3% in experiment [6] (setting [9]); 103% in experiment [6] (setting [10]). In addition, the Her2 level in experiment [2] was 93% (inactive). Moreover, the differential viability (reversal) in experiment [6] (H69AR cells + 2 uM doxorubicin) is 7.72% (inactive). Also, the inhibition in experiment [7] was -4.61% (inactive); in experiment [8] it was 3.87% (inactive).

`O=C(NCc1cccnc1)c1ccccn1`: the viability is 102% in experiment [1]; 102% (inactive) in experiment [3]; 103% (inactive) in experiment [4]; 110% (inactive) in experiment [5]; 93.9% in experiment [6] (setting [9]); 110% in experiment [6] (setting [10]). Besides, the Her2 level in experiment [2] was 108% (inactive). Besides, the differential viability (reversal) in experiment [6] (H69AR cells + 2 uM doxorubicin) is 16.2% (inactive). The inhibition in experiment [7] is -4.8% (inactive); in experiment [8], -3.65% (inactive).

Consider `Cc1ccc2nc(NCCCN3CCOCC3)c(C=NCCCN3CCOCC3)c(=O)n2c1`, for which the viability in experiment [1] is 102%; in experiment [3], 102% (inactive); in experiment [4], 99.1% (inactive); in experiment [5], 81.9% (inactive); in experiment [6] (setting [9]), 86.6%; in experiment [6] (setting [10]) it was 81.9%. The Her2 level in experiment [2] is 84% (inactive). Besides, in experiment [6] (H69AR cells + 2 uM doxorubicin), the differential viability (reversal) was -4.68% (inactive). Further, the inhibition was -0.39% (inactive) in experiment [7] and -12% (inactive) in experiment [8].

With `O=S(=O)(c1cccc2nsnc12)N1CCN(c2ncccn2)CC1`, the viability was 87% in experiment [1]; 87% (inactive) in experiment [3]; 105% (inactive) in experiment [4]; 86.9% (inactive) in experiment [5]; 94.9% in experiment [6] (setting [9]); 86.9% in experiment [6] (setting [10]). Also, the Her2 level in experiment [2] is 96% (inactive). Moreover, the differential viability (reversal) in experiment [6] (H69AR cells + 2 uM doxorubicin) is -7.98% (inactive). Moreover, the values for the inhibition in experiment [7] and in experiment [8] were -7.16% (inactive) and 3.61% (inactive), respectively.

With `Cc1nnc(C)c2c(C)n(-c3ccc(Br)cc3)c(C)c12`, the viability in experiment [1] is 110%; in experiment [3] it was 110% (inactive); in experiment [4], 92.3% (inactive); in experiment [5] it was 104% (inactive); in experiment [6] (setting [9]), 87.2%; in experiment [6] (setting [10]), 104%. In experiment [2], the Her2 level was 110% (inactive). For the same compound, the differential viability (reversal) in experiment [6] (H69AR cells + 2 uM doxorubicin) was 17.2% (inactive). For the same compound, the inhibition was -7.07% (inactive) in experiment [7] and 1.61% (inactive) in experiment [8].

Consider `COc1ccc(-c2cc(C(F)(F)F)nc(N3CCN(c4ccc(F)cc4)CC3)n2)cc1OC`, for which the viability in experiment [1] was 78.5%; in experiment [3], 78.5% (inactive); in experiment [4], 71.7% (inactive); in experiment [5], 85.5% (inactive); in experiment [6] (setting [9]), 79.1%; in experiment [6] (setting [10]), 85.5%. Also, in experiment [2], the Her2 level is 88% (inactive). For the same compound, the differential viability (reversal) in experiment [6] (H69AR cells + 2 uM doxorubicin) was 6.42% (inactive). The inhibition is -2.97% (inactive) in experiment [7] and 13.9% (inactive) in experiment [8].

As to `COc1ccc(CCNC(=O)c2ccc(N3CCCC3=O)cc2)cc1OC`, the viability in experiment [1] is 102%; in experiment [3], 102% (inactive); in experiment [4], 103% (inactive); in experiment [5], 92.1% (inactive); in experiment [6] (setting [9]), 79.8%; in experiment [6] (setting [10]), 92.1%. Moreover, the Her2 level in experiment [2] was 108% (inactive). Further, the differential viability (reversal) in experiment [6] (H69AR cells + 2 uM doxorubicin) is 12.3% (inactive). Moreover, the inhibition in experiment [7] was -5.84% (inactive); in experiment [8] it was 4.92% (inactive).

Turning to `CC(C)(C)OC(=O)N1CCCC1C(=O)N1CCc2ccccc21` (stereo not given), the viability is 95.5% in experiment [1]; 95.5% (inactive) in experiment [3]; 94.9% (inactive) in experiment [4]; 84.9% (inactive) in experiment [5]; 89.4% in experiment [6] (setting [9]); 84.9% in experiment [6] (setting [10]). The Her2 level in experiment [2] was 86% (inactive). Further, the differential viability (reversal) in experiment [6] (H69AR cells + 2 uM doxorubicin) is -4.58% (inactive). The inhibition in experiment [7] was 1.17% (inactive); in experiment [8], -3.81% (inactive).

As for `CC(=O)N1CCc2cc(S(=O)(=O)NC(CC(C)C)C(=O)N3CCn4c3nc3ccccc34)ccc21` (stereo not given), the viability in experiment [1] is 88.5%; in experiment [3], 88.5% (inactive); in experiment [4], 92% (inactive); in experiment [5] it was 97.6% (inactive); in experiment [6] (setting [9]), 101%; in experiment [6] (setting [10]), 97.6%. Also, in experiment [2], the Her2 level was 87.5% (inactive). Also, the differential viability (reversal) in experiment [6] (H69AR cells + 2 uM doxorubicin) is -3.44% (inactive). Moreover, the inhibition in experiment [7] was -4.4% (inactive); in experiment [8] it was 1.8% (inactive).

Turning to `O=C(Nc1ccon1)c1csc2c1CCCC2`, the viability is 92.5% in experiment [1]; 92.5% (inactive) in experiment [3]; 83.2% (inactive) in experiment [4]; 98.3% (inactive) in experiment [5]; 87.4% in experiment [6] (setting [9]); 98.3% in experiment [6] (setting [10]). Further, the Her2 level in experiment [2] is 85% (inactive). Besides, in experiment [6] (H69AR cells + 2 uM doxorubicin), the differential viability (reversal) was 10.9% (inactive). Also, the inhibition was -5.66% (inactive) in experiment [7] and 2% (inactive) in experiment [8].

In the case of `CC1CCN(C(=O)CSc2nc3ccccc3[nH]2)CC1`, the viability in experiment [1] was 82%; in experiment [3], 82% (inactive); in experiment [4] it was 91.8% (inactive); in experiment [5], 109% (inactive); in experiment [6] (setting [9]), 94.6%; in experiment [6] (setting [10]), 109%. The Her2 level in experiment [2] was 99.5% (inactive). The differential viability (reversal) in experiment [6] (H69AR cells + 2 uM doxorubicin) was 14.7% (inactive). For the same compound, the inhibition in experiment [7] is 0.26% (inactive); in experiment [8], 6% (inactive).

`CCCn1nc(NS(=O)(=O)c2ccccc2)c2cc3ccccc3nc21`: the viability in experiment [1] is 91.5%; in experiment [3] it was 91.5% (inactive); in experiment [4], 76.5% (inactive); in experiment [5] it was 120% (inactive); in experiment [6] (setting [9]), 94.9%; in experiment [6] (setting [10]) it was 120%. The Her2 level in experiment [2] was 94.5% (inactive). In experiment [6] (H69AR cells + 2 uM doxorubicin), the differential viability (reversal) is 25% (inactive). Besides, the values for the inhibition in experiment [7] and in experiment [8] were -1.84% (inactive) and 5.45% (inactive), respectively.
